From ChEMBL document CHEMBL4340513, “Dual-targeting Rutaecarpine-NO donor hybrids as novel anti-hypertensive agents by promoting release of CGRP” (Eur J Med Chem, 2019)
Activity calls are given as the source filed them. The calls are words filed in the database; no cut-off is given here.

How the values were obtained:
Aorta [1] = experiment: Vasodilating activity in Sprague-Dawley rat aortic rings assessed as reduction in phenylephrine-induced contractions in presence of L-cysteine and TRPV1 antagonist capsazepine; type: functional, tissue-based
Summary of the method: (§1)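 SD rat aortic rings were prepared as for the standard ring assay and randomly grouped. They were preincubated 10 min with L-cysteine (1 µM final) alone or with HC030031 (10 µM), capsazepine (10 µM), both, or CGRP(8-37) (10 µM, in water), all final. Phenylephrine contraction (2 µM final) preceded a cumulative concentration–response curve at 10^-9–10^-6 M final. Mean, n = 5.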

Aorta [2] = experiment: Vasodilating activity in Sprague-Dawley rat aortic rings assessed as reduction in phenylephrine-induced contractions; type: functional, tissue-based
Summary of the method: (§2)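 Thoracic aorta rings (4 mm) from male SD rats (250-300 g, chloral hydrate anesthesia), cleaned of fat and connective tissue and held at 2 g resting force in Krebs' solution. After KCl response, washout and 30 min re-equilibration, rings got L-cysteine (1 µM final, 10 min), then phenylephrine contraction (2 µM final). Cumulative concentration–response curve at 10^-9–10^-6 M final gave EC50. DMSO ≤0.1%.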

Rattus norvegicus [3] = experiment: Antihypertensive activity in carotid cannulated Sprague-Dawley rat assessed as reduction in systolic arterial pressure at 20 to 40 mg/kg, ip measured within 2 hrs relative to rutaecarpine; type: functional, organism-based
Summary of the method: (§3)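 Male SD rats (250-300 g) under sodium pentobarbital (40 mg/kg, 10 mg/kg supplements), kept at 37°C and tracheotomized. The right carotid artery was cannulated to a pressure transducer. Once pressure was stable, compounds suspended in sodium carboxymethyl cellulose were given i.p. at 20 or 40 mg/kg. Arterial pressure was recorded continuously for 2 h to derive its decrease.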

Rattus norvegicus [4] = experiment: Antihypertensive activity in carotid cannulated Sprague-Dawley rat assessed as reduction in diastolic arterial pressure at 20 to 40 mg/kg, ip measured within 2 hrs relative to rutaecarpine; type: functional, organism-based; summary of the method: as §3
Aorta [5] = experiment: Vasodilating activity in Sprague-Dawley rat aortic rings assessed as reduction in phenylephrine-induced contractions in presence of L-cysteine and TRPA1 antagonist HC030031; type: functional, tissue-based; summary of the method: as §1
Rattus norvegicus [6] = experiment: Increase in CGRP level in Sprague-Dawley rat blood at 20 to 40 mg/kg, ip by ELISA; type: functional, organism-based
Summary of the method: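 Rat serum CGRP was quantified with a commercial CGRP ELISA kit per the manufacturer. Optical density was read at 450 nm and concentrations were expressed as pg/mL.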

Aorta [7] = experiment: Vasodilating activity in Sprague-Dawley rat aortic rings assessed as reduction in phenylephrine-induced contractions in presence of L-cysteine and CGRP receptor antagonist CGRP(8 to 37); type: functional, tissue-based; summary of the method: as §1
Aorta [8] = experiment: Vasodilating activity in Sprague-Dawley rat aortic rings assessed as reduction in phenylephrine-induced contractions relative to control; type: functional; summary of the method: as §2
Aorta [9] = experiment: Vasodilating activity in Sprague-Dawley rat aortic rings assessed as reduction in phenylephrine-induced contractions at 1:1 ratio of test compound to furoxan; type: functional, tissue-based
Aorta [10] = experiment: Vasodilating activity in Sprague-Dawley rat aortic rings assessed as reduction in phenylephrine-induced contractions at 1:1 ratio of test compound to furoxan relative to control; type: functional

Row | Compound | EC50 (Aorta [2]) [nM] | Emax (Aorta [8]) [%] | also measured
1 | O=c1c2cc(OCCOCCOCCNCc3c(-c4cccc5ccccc45)no[n+]3[O-])ccc2nc2n1CCc1c-2[nH]c2ccccc12 | 1410 | 45.3 | –
2 | O=c1c2cc(OCCOCCOCCNCc3c(-c4ccoc4)no[n+]3[O-])ccc2nc2n1CCc1c-2[nH]c2ccccc12 | 22500 | 30.6 | –
3 | O=c1c2cc(OCCOCCOCCNCc3c(-c4ccccc4)no[n+]3[O-])ccc2nc2n1CCc1c-2[nH]c2ccccc12 | 774 | 54.6 | –
4 | CC(C)c1ccc(-c2no[n+]([O-])c2CNCCOCCOCCOc2ccc3nc4n(c(=O)c3c2)CCc2c-4[nH]c3ccccc23)cc1 | 2590 | 40.9 | –
5 | O=c1c2ccccc2nc2n1CCc1c-2n(CCOCCOCCNCc2c(-c3ccccc3)no[n+]2[O-])c2ccccc12 | 2040 | 43.2 | –

Now those with a lower EC50 (Aorta [2]), led by results:

Row | EC50 (Aorta [2]) [nM] | Compound | Emax (Aorta [8]) [%] | also measured
6 | 13.1 | O=c1c2cc(OCc3c(-c4ccccc4)no[n+]3[O-])ccc2nc2n1CCc1c-2[nH]c2ccccc12 | 85.2 | Activity (Aorta [1]): inactive; Activity (Rattus norvegicus [3]): Active; Activity (Rattus norvegicus [4]): Active; Activity (Aorta [5]): inactive; Activity (Rattus norvegicus [6]): inactive; Activity (Aorta [7]): inactive
7 | 156 | O=c1c2ccccc2nc2n1CCc1c-2[nH]c2ccccc12 [RUTAECARPINE] | 66.3 | EC50 (Aorta [9]): 29.7 nM; Emax (Aorta [10]): 75.3%; Activity (Rattus norvegicus [6]): inactive
8 | 30.7 | O=c1c2cc(OCCOCCOCCNCc3c(-c4ccsc4)no[n+]3[O-])ccc2nc2n1CCc1c-2[nH]c2ccccc12 | 73.6 | –
9 | 158 | O=c1c2cc(OCCOCCOCCNCc3c(-c4cccc(F)c4)no[n+]3[O-])ccc2nc2n1CCc1c-2[nH]c2ccccc12 | 77.3 | –
10 | 15.2 | O=c1c2cc(OCCOCCNCc3c(-c4ccccc4)no[n+]3[O-])ccc2nc2n1CCc1c-2[nH]c2ccccc12 | 81.4 | –
11 | 112 | O=c1c2ccccc2nc2n1CCc1c-2[nH]c2ccc(OCCOCCOCCNCc3c(-c4ccccc4)no[n+]3[O-])cc12 | 64.2 | –
12 | 116 | CCOc1ccccc1-c1no[n+]([O-])c1CNCCOCCOCCOc1ccc2nc3n(c(=O)c2c1)CCc1c-3[nH]c2ccccc12 | 69.9 | –
